Reference: PubChem BioAssay AID1019 (Sanford-Burnham Center for Chemical Genomics, 2008)
Screen size: about 190,000 compounds; fewer than 10 were called active.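 How the source made its calls: active means over 50% inhibition of intestinal alkaline phosphatase at 20 µM in the single-dose screen; inactive means the rest.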 Not all results are given here.

Test system: alkaline phosphatase, intestinal [Bos taurus]
Experiment: IAP enzyme activity blockers – biochemical, bovine IAP, CDP-star luminescence, selectivity assay for TNAP inhibitor project, primary screen (AID 1019)
Conditions: purified bovine IAP, 30 min, at 20 µM, stronger effect = higher value
Summary of the method: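 Assay system: bovine IAP enzyme; medium: DEA buffer 100 mM, pH 9.8, with MgCl2 1.0 mM, ZnCl2 0.02 mM; doses: 20 µM single dose; incubation: enzyme reaction for 30 min at room temperature; detection: CDP-star luminescence signal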

inhibition, inactive:
CCCC(=O)OCC(=O)Nc1cc(Cl)ccc1[N+](=O)[O-] 12.7%, O=C(COC(=O)CC1CC2CCC1C2)NC(=O)NC1CCCC1 (centres undefined) -11.4%, COC(=O)c1ccc(NC(=S)Nc2cccc(C)n2)cc1 0.2%, COc1ccccc1NC(=O)c1cc(Cl)nnc1Cl -4%, O=C(CCc1ccc(S(=O)(=O)N2CCOCC2)cc1)NN=C1CCCCCCC1 5%, O=C(COC(=O)CCCNC(=O)c1ccc(Cl)cc1)Nc1cc(Cl)ccc1Cl 33.8%, COc1cccc(/C=N/NC(=O)CNC(=O)c2ccc(S(=O)(=O)N3CCOCC3)cc2)c1OC 16.1%, CS(=O)(=O)Nc1ccc(C2=NN(S(C)(=O)=O)C(c3cccs3)C2)cc1 (centres undefined) -11%, O=C(COC(=O)c1ccc(O)cc1)Nc1nccs1 -1.9%, COc1ccc(C(=O)NC2(C(F)(F)F)NC(=O)N(CCCc3ccccc3)C2=O)c(OC)c1OC (centres undefined) -13%, CCCCC1N2CC3([N+](=O)[O-])CN1CC([N+](=O)[O-])(C2)C3(C)C (centres undefined) 3.9%, Cc1cc(F)ccc1S(=O)(=O)N1CCCOC1CNC(=O)C(=O)NCCC1=CCCCC1 (centres undefined) 6.4%, CC(C)=C1C2CCC1C1C(=O)N(NC(=O)c3ccco3)C(=O)C21 (centres undefined) 41.2%, Cc1csc(NC(=O)CSc2ccc(-c3ccc(F)cc3)nn2)n1 -3.9%, CN(CC(=O)NCCc1ccccc1)S(=O)(=O)c1cnc[nH]1 5.2%, O=S1(=O)CCC(NC(=S)SCc2ccccc2Br)C1 (centres undefined) 23.3%, CCCCNC(=O)CCn1c(=O)c2ccccc2n(Cc2cc(C)ccc2C)c1=O 15.7%, NC(=O)C1=C[C@H](c2csc3ccccc23)C[C@H](OCc2ccc(CO)cc2)O1 -16.7%, S=C(NC1CCCCC1)NN1CCOCC1 -0.1%, COc1ccccc1NC(=O)CCSc1nnc(-c2ccc(O)cc2)o1 3.5%, Nc1cccc(CCc2nc3ccccc3[nH]2)c1 12%, O=[N+]([O-])c1ccc(NCCCO)c(C(F)(F)F)c1 -0.5%, CC(C)c1nc2sc3c(c2c(=O)n1N)CC(C)(C)OC3 -5%, O=C(Nc1cccc(C(F)(F)F)c1)c1cnccn1 5.6%, COc1ccc(OCCCn2cccc2/C=C2/C(=N)N3OC(C)=CC3=NC2=O)cc1 13.7%, CCOC12CC(C)(C)CC(C)(CC3=C1C(=O)CC(C)(C)C3)C2 (centres undefined) -12.4%, Cn1c(CCCOc2ccc(Cl)cc2Cl)n[nH]c1=S 25.8%, CCCCN(CC)C(=S)Nc1ccc2nc3n(c(=O)c2c1)CCCCC3 -16.6%, O=C(CCc1ccccc1)NCCc1cccs1 1.2%, O=C(NN1C(=O)C2C3C=CC(O3)C2C1=O)c1ccccc1 (centres undefined) -0.3%, CN(C(=O)CSc1nnc(-c2c[nH]c3ccccc23)o1)C1CCS(=O)(=O)C1 (centres undefined) -2.2%, CCc1cccc2c(=O)c(C(=O)NCCCOC)c[nH]c12 -5.7%, COc1ccc(CCNC(=O)COC(=O)Cc2cc(OC)c(OC)c(OC)c2)cc1 -4.1%, O=c1cc(CN2CCN(S(=O)(=O)/C=C/c3ccccc3)CC2)c2ccc(O)cc2o1 1.7%, Cc1cccc(N2CCN(C(=O)/C=C/c3ccco3)CC2)c1C 6.3%, CCCCn1nc(C(=O)OCC(=O)Nc2sccc2C(N)=O)c2ccccc2c1=O -0.9%, COc1ccnc(Oc2ccccc2)n1 -11%, O=C1CCCC(O)=C1N=Nc1ccc2ncsc2c1 6.3%, O=C(C1=C[C@H](c2ccc(C(F)(F)F)cc2)C[C@H](OCc2ccc(CO)cc2)O1)N1CCN(Cc2ccccc2)CC1 -12.1%, COC(=O)c1sc(N)c(C(=O)OC)c1COC(=O)CNS(=O)(=O)c1ccc(C)cc1 11.4%, CN(c1ccccc1)S(=O)(=O)c1cc(C(=O)OCC(=O)N2CCN(C(=O)c3ccco3)CC2)ccc1Cl -7.4%, C=CCNC(=S)N1CCN(CCN=Cc2c(C)[nH]n(-c3ccc([N+](=O)[O-])cc3)c2=O)CC1 -6.4%, CCC(C)N(C)C1CCN(C(=S)Nc2ccc(OC)cc2)CC1 (centres undefined) -6.9%, CCC(C)NC(=O)Cn1nc(C(F)(F)F)c2c1CCC2 (centres undefined) -10.6%, CCOc1ccc(-c2n[nH]c(C)c2-c2ccccn2)c(O)c1 -27.5%, O=C(c1cc(Cl)cc(Cl)c1)N1CCC(=O)N(C(COCc2ccccc2)Cc2ccccc2)CC1 (centres undefined) -2.4%, COc1ccc(Cn2c(=O)cc(C)[nH]c2=S)cc1 9.8%, Cc1ccc(Cl)cc1NC(=O)COC(=O)CC(C)(C)C -16%, CCc1ccc(N2CC(O)=C(c3nc4ccccc4c(=O)[nH]3)C2=N)cc1 -19.9%, CC(C)c1cc(NCc2ccccn2)n2c(nc3ccccc32)c1C#N -20.8%, CC(C)[C@@H]1NC(=O)c2cc([N+](=O)[O-])cc(I)c2NCCC[C@@H](C(=O)NC(CC(=O)O)C(N)=O)NC(=O)[C@H](CO)NC1=O (some centres undefined) 6.3%, Cc1ccc(-c2ccc(/C=N/NC(=O)CN3CCOCC3)o2)cc1[N+](=O)[O-] -0.9%, C/C(=N\NC(=O)C(N)=O)c1ccc2c(c1)OCCO2 -4.3%, Cc1ccc(NC(=O)c2cccnc2C(=O)Nc2ccc(C)cc2)cc1 -4.3%, Cc1ccc(CN2CCN(Cc3cccc(C)n3)CC2CCO)cc1 (centres undefined) -23.9%, CCN(CC)c1ccc(C(=O)c2cnc(/N=C/N(C)C)s2)cc1 11.8%, CC(C)CNC(=O)C(=O)Nc1ccc(N(C)C)cc1 -7.9%, O=C(CSc1nnc(-c2ccc([N+](=O)[O-])cc2)o1)Nc1ccccn1 -24.6%, CCO[C@@H]1OC(C(N)=O)=C[C@H](c2ccc(Br)cc2)[C@H]1CCCO -2%
